Most compounds without a hit are left out; they make up all but 2.5% or so of the library.
SUMO1-SIM PPI = SUMO1-SIM interaction modulation | SUMO1 binding to a labelled peptide, TR-FRET, 1 h | inhibition, % at 20 µM | AID 602429 | P63165 | 360,000 compounds, 0.33% hits; in the data active = inhibition above about 37%
Target sequence (P63165 whole entry, looked up): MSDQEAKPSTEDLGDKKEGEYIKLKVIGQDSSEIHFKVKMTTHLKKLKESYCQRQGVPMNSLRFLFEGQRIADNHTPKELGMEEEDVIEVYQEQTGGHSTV
UHRF1 MBD2 ctr = UHRF1 methyl-DNA binding inhibition; Q96T88; UHRF1 binding to methylated oligo, TR-FRET; inhibition, % at 4.4 µM; 370,000 compounds, 0.75% hits; AID 687016; in the data active = inhibition above about 21%;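 also: UHRF1 SRA domain binding a hemimethylated CpG hairpin DNA probe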
NS3 helicase inh = inhibitors of Hepatitis C virus NS3 helicase | AID 1800 | inhibition, % at 10.9 µM | NS3 helicase DNA unwinding, Cy5 molecular beacon fluorescence | 290,000 compounds, 0.56% hits;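 active = inhibition above the mean of all tested compounds plus 3 SD, set per campaign, cut at about 35% in these data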
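Assay system: hepatitis C virus NS3 helicase domain fragment enzyme. Also added: annealed dual-labelled DNA beacon duplex, ATP-started. Timing: 1 h reaction at 25 °C, ATP-initiated. Technique: Cy5 fluorescence at 0 and 60 min, beacon hairpin quenching. Evaluation: % inhibition of unwinding. Replication: one well per compound.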
DNMT1 block = DNMT1 (human) enzyme inhibition; P26358; DNMT1 molecular beacon, Hinp1I cleavage, fluorescence; inhibition (reported as % activation of signal), % at 10 µM; 360,000 compounds, 0.83% hits; AID 588458; in the data active = inhibition above about 50%
MBD2 DNA inh = blocks human MBD2 binding to methylated DNA | Q9UBB5 | inhibition, % at 4.4 µM | 370,000 compounds, 0.31% hits | TR-FRET, MBD2 binding to methylated oligonucleotide; in the data active = inhibition above about 13%
Target sequence (Q9UBB5 whole entry, looked up): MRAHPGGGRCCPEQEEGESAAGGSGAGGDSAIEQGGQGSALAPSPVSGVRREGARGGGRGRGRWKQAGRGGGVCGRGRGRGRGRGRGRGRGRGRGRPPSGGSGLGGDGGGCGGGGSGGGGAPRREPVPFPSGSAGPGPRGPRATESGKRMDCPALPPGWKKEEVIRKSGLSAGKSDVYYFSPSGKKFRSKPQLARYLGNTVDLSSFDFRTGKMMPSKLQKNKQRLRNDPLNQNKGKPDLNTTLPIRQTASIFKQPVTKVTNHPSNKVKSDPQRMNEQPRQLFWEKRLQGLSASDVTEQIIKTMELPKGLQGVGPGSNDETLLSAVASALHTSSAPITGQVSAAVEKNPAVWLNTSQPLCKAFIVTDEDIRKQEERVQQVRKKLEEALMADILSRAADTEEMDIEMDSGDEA
DSG3 Ab inh = human desmoglein-3 autoantibody binding inhibition | P32926 | DSG3-coupled beads, scFv-anti-DSG3-GFP binding, flow cytometry; active compounds read low | binding (percent of control), % at 10 µM | 310,000 compounds, 0.48% hits;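 active = binding more than 3 SD below its plate's average and above zero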;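 also: hits lower antibody fragment binding to DSG3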
A number is an active result; 0 = inactive; - = not tested or not shown.

SMILES	SUMO1-SIM PPI	UHRF1 MBD2 ctr	NS3 helicase inh	DNMT1 block	MBD2 DNA inh	DSG3 Ab inh
CS(=O)(=O)N1CCN(c2ccccc2NC(=O)c2ccc([N+](=O)[O-])o2)CC1	0	0	0	0	0	28
O=C(NCCCN1CCCC1=O)C1CCN(S(=O)(=O)c2cccc(Cl)c2Cl)CC1	0	0	-	0	0	0
Cc1ccc(OCC(=O)N/N=C/c2ccc([N+](=O)[O-])o2)cc1	0	0	0	0	0	0
O=C1c2ccccc2C(=O)C12OC2c1cccc2ccccc12 (stereo not given)	39	0	0	58	0	0
COc1ccc(C2SCC(=O)N2c2ccc(F)cc2)cc1 (stereo not given)	0	0	0	0	0	0
COc1ccc(-c2nnc(SC)nc2-c2ccc(OC)c([N+](=O)[O-])c2)cc1[N+](=O)[O-]	0	24	-	0	0	-
O=C1CC(c2ccccc2)CC(=O)C1=CN1CCCC1 (stereo not given)	0	68	0	0	0	0
O=C(Nc1ccc(Cl)c(Cl)c1)c1ccc(Cn2c(=O)[nH]c3ccsc3c2=O)cc1	0	0	0	0	0	66
CCCC(C)NC(=O)c1ccc(F)cc1 (stereo not given)	0	0	0	0	0	27.4
CSC1=N/C(=C/c2cccnc2)C(=O)N1Cc1ccccc1	0	0	0	0	0	0
O=C(CSc1nc2scc(-c3cccs3)c2c(=O)n1CCc1ccccc1)N1CCCC1	0	0	-	0	0	0
O=C(Cn1nnc(-c2ccc(N3CCOCC3)cc2)n1)OC1CCCCC1	0	0	0	0	0	60.1
C=CCn1c(N)c(C(=O)NCC2CCCO2)c2nc3ccccc3nc21 (stereo not given)	43.9	0	0	0	0	0
CN(CCc1ccccc1)C(=O)c1ccc(NC(=O)Cc2ccc(NC(=O)C3CCCN(C(=O)CCc4ccccc4)C3)cc2)cc1 (stereo not given)	0	37.4	-	0	0	0
CCCn1nnc(NC(=O)Cc2ccc(Cl)cc2)n1	0	0	0	0	0	0
O=C(c1cc2ccccc2oc1=O)N(c1ccc(Cl)cc1)C1C=CS(=O)(=O)C1 (stereo not given)	0	0	0	0	0	0
O=C1/C(=C\c2ccco2)SC(=S)N1c1ccccc1	0	0	37	0	0	0
CCCC1C(c2ccc(OC)cc2)C(C#N)(C#N)C2(C#N)CC1(N)NC2=O (stereo not given)	0	0	0	0	0	0
CCOC(=O)c1oc2cc(O)cc(C)c2c1C	0	0	-	0	0	0
COC(=O)c1ccc(C2C(Oc3ccccc3)C(=O)N2CCc2ccc(OC)c(OC)c2)cc1 (stereo not given)	0	0	0	0	0	82.8
CCOc1ccc(/C=N/NC(=O)c2[nH]c3ccc(C)cc3c2C)cc1	0	0	0	0	0	0
CC(C)C[C@@H](CNCC(=O)[C@H](C)NC(=O)c1[nH]cnc1C(=O)N[C@@H](C)CN)NC(=O)c1nc[nH]c1C(=O)N[C@@H](CO)C(=O)O	0	0	-	0	0	0
CC1(C)Oc2ccc(NC(=O)c3ccco3)cc2O1	0	0	0	0	0	0
Cc1cc(C(=O)NC2CCCc3ccccc32)no1 (stereo not given)	0	0	0	0	0	0
O=C1NC(=O)/C(=C\c2ccc(Sc3ccc(Cl)cc3)o2)N1	0	0	0	0	0	-
SMILES	SUMO1-SIM PPI	UHRF1 MBD2 ctr	NS3 helicase inh	DNMT1 block	MBD2 DNA inh	DSG3 Ab inh
COc1cc(C(=O)NCC(=O)OCC(=O)c2cccc3ccccc23)cc(OC)c1OC	61	0	0	0	0	0
O=C(c1ccc2c(c1)[nH]c(=S)n1c3ccccc3nc21)N1CCN(c2cccc(Cl)c2)CC1	0	0	0	0	0	0
O=C(Nc1cccc(S(=O)(=O)N2CCCCC2)c1)c1cnccn1	0	0	0	0	0	0
COc1ccc(-c2cc3ccc(OCC(=O)NCC4CCC(C(=O)O)CC4)cc3oc2=O)cc1 (stereo not given)	0	0	0	0	0	0
Cc1cc(C)n2nc(C(=O)Nc3ccn(Cc4ccccc4C)n3)cc2n1	0	23	0	0	0	0
O=C(NNC(=O)c1cc(Cl)ccc1O)c1cccs1	0	0	0	0	0	-
Fc1ccc(Nc2cncc(-c3ccsc3)c2)cc1Cl	0	0	-	0	0	-
COc1ccc(C(C)C)cc1-c1cc(C(=O)NCc2cc(C(F)(F)F)cc(C(F)(F)F)c2)[nH]n1	0	0	-	0	0	-
CCOC(=O)CCC(NC(=O)CC(=O)NC(CCC(=O)OCC)C(=O)OCC)C(=O)OCC (stereo not given)	0	36	0	0	0	0
C=CCN1[C@@H](C)[C@H](c2ccccc2)Oc2cccc(N3CCCC(C)C3)c2S1(=O)=O (stereo not given in full)	-	23	-	-	0	-
c1ccc(CSc2nnc(-c3ccco3)o2)cc1	43.7	0	0	0	0	0
CC1CCN(C(=O)c2cc3c(=O)n4ccccc4nc3s2)CC1	0	0	0	0	0	0
Nc1cccc2nc3ccccc3cc12	0	-	0	69	-	-
COCCNc1oc(/C=C/c2cccs2)nc1S(=O)(=O)c1ccccc1	0	53	-	0	0	0
Cc1ccc2cc(-c3noc(C4CCCCC4)n3)c(=O)[nH]c2c1	0	0	0	0	0	-17.9
COc1cc2[nH]c3c(=O)n(CCN(C(C)C)C(C)C)cnc3c2cc1OC	0	0	0	0	0	-
COc1ccc(NC(=O)NC2(C(=O)N3CCN4CCCC4C3)CCCCC2)cc1 (stereo not given)	0	0	0	0	0	0
CCSc1nc(-c2ccccc2)c(C#N)c(=O)[nH]1	0	0	0	0	0	0
C=CCOc1ccc(Cl)cc1-c1noc(-c2csc([C@H]3C[C@H](O)[C@@H](CO)O3)n2)n1	0	0	-	0	0	-
CN(C)C(=O)[C@H]1C[C@H]1[C@@H](O)[C@H](CO)NC(=O)[C@H](Cc1ccccc1)NC(=O)OC(C)(C)C	0	28	0	0	0	0
Cc1[nH]n(C(N)=S)c(=O)c1N=Nc1cccc([N+](=O)[O-])c1C	0	-	0	0	-	0
CCn1c(NC(=O)C(C)C)c(-c2ccccc2)c(=O)c2ccccc21	0	47	0	0	0	0
O=C(c1ccccc1)N1CCCc2ccccc21	0	21	0	0	0	0
O=C(Cc1ccccc1)Nc1ccc(N2CCOCC2)cc1	0	0	0	0	0	0
O=C(Nc1ccc2c(c1)CCC2)c1cc(S(=O)(=O)Nc2ccc(F)cc2)c(Cl)cc1Cl	0	0	0	0	0	0
CCCc1ccc(-c2cc(C(=O)N/N=C/c3ccc([N+](=O)[O-])o3)c3ccccc3n2)cc1	0	0	0	0	0	0
O=C(Nc1cccc2ccccc12)NC1CCCCC1O (stereo not given)	0	0	-	0	0	0
C/C(=N\Nc1nc2ccccc2[nH]1)c1ccc(N2CCOCC2)cc1	0	33	0	0	0	0

Assay outcomes (PubChem BioAssay)
